From the RNAGym collection of RNA variant scans (doi:10.1126/science.aae0568)
Variants at the floor of the assay were thinned out.

B1: tRNA (parent)
chain: GUUCCGUUGGCGUAAUGGUAACGCGUCUCCCUCCUAAGGAGAAGACUGCGGGUUCGAGUCCCGUACGGAACG

Variants of: B1
Assay: yeast fitness relative to wild type (ratio to wild type); higher = fitter; tRNA-Arg(CCU), competitive growth, 37 C, YPD
Outline: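 Genotype frequency changes were the basis for Darwinian fitness relative to wild type. The frequencies came from 100-nucleotide paired-end sequencing of gene amplicons from the start population and each end population of pooled yeast strains with tRNA-Arg(CCU) gene variants at the native locus. Competition ran in YPD at 37°C for 24 hours in six replicates, genotypes needed ≥ 100 starting reads, and estimates < 0.5 were set to 0.5.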

Compared with GUUCCGUUGGCGUAAUGGUAACGCGUCUACCCCCUAAGGAGAAGACUGCGGGUUCGAGUCCCGUACGGAACG [C29A U32C], GUUCCGUUGGCGUAAUGGUAACGCGUCUACCUCCUAAGGAGAAGACUGCGGGUUCGAGUCCAGUACGGAACG [C29A C62A] is lower in yeast fitness: 0.618 for the first, 0.581 for the second.

First: GUUCCGUUGGCGUAAUGGUAACGCGUCUACCUCCUAAGGAGAAGACUGCGGGUUAGAGUCCCGUACGGAACG [C29A C55A]
Second: GUUCCGUUGGCGUAAUGGUAACGCGUCUACCUCCUAAGGAGAAGACUGCGGGUUUGAGUCCCGUACGGAACG [C29A C55U]
The yeast fitness of the first is lower: no more than 0.5 for the first, 0.603 for the second.

Going from GUUCCGUUGGCGUAAUGGUAACGCGUCUACCUACUAAGGAGAAGACUGCGCGUUCGAGUCUCGUACGGAACG [C29A C33A G51C C61U] to GUUCCGUUGGCGUAAUGGUAACGCGUCUACCUCCUAAGGAGAAGACUGCGGGUUCGAGUGCCGUACGGAACG [C29A C60G], the yeast fitness rises from no more than 0.5 to 0.584.

Going from GUUCCGUUGGCGUAAUGGUAACGCGUCUACCUCCUAAGGAGAAGACUACGGGUUCGAGUCCCGUACGGAACG [C29A G48A] to GUUCCGUUGGCGUAAUGGUAACGCGUCUACCUCCUAAGGAGAAGACUCCGGGUUCGAGUCCCGUACGGAACG [C29A G48C], the yeast fitness falls from 0.688 to 0.613.

First: GUUCCGUUGGCGUAAUGGUAACGCGUCUACCUCGUAAGGAGAAGACUGCGGGUUCGCGUCCCGUACGGAACG [C29A C34G A57C]
Second: GUUCCGUUGGCGUAAUGGUAACGCGUCUACCUCCUAAGGAGAAGACUGCGGGUUCGAGUCCCAUACGGAACG [C29A G63A]
The yeast fitness of the first is lower: no more than 0.5 for the first, 0.623 for the second.

GUUCCGUUGGCGUAAUGGUAACGCGUCUACCUUCUAAGGAGAAGACUGCGGGUUCGAGUCCAGUACGGCACG [C29A C33U C62A A69C] and GUUCCGUUGGCGUAAUGGUAACGCGUCUACCUUCUAAGGAGAAGACAGCGGGUUCGAGUCCCGUACGGAACG [C29A C33U U47A] cannot be ordered by yeast fitness: no more than 0.5 for the first, no more than 0.5 for the second.

First: GUUCCGUUGGCGUAAUGGUAACGCGUCUACCUCCUAAGGAGAAGAUUGCGGGUUCGAGUCCCGUACGGAGCG [C29A C46U A70G]
Second: GUUCCGUUGGCGUAAUGGUAACGCGUCUACCUCCUAAGGAGAAGACUGCGGGUUCGAGUCCUGUACGAAACG [C29A C62U G68A]
The yeast fitness of the first is higher: 0.711 for the first, no more than 0.5 for the second.

First: GUUCCGUUGGCGUAAUGGUAACGCGUCUACCUCCUAAGGAGAAGACUGCGGGUUGGAGUCCCGUGCGGAACG [C29A C55G A65G]
Second: GUUCCGUUGGCGUAAUGGUAACGCGUCUACCUCCUAAGGAGAACACUGCGGGUUCGAGUCCCGUACAGAACG [C29A G44C G67A]
The yeast fitness of the first is higher: 0.57 for the first, no more than 0.5 for the second.

Going from GUUCCGUUGGCGUAAUGGUAACGCGUCUACCUCCUAAGGAGAAGACUGCGGGUUCGAGUCGCGUACGGAACG [C29A C61G] to GUUCCGUUGGCGUAAUGGUAACGCGUCUACCUCCUAAGGAGAAGACUGCGGGUUCGAGUCUCGUACGGAACG [C29A C61U], the yeast fitness rises from no more than 0.5 to 0.647.

Going from GUUCCGUUGGCGUAAUGGUAACGCGUCUACUUCCUAAGGAGCAGACUGCGGGUUCGAGUCCCGUACGGAACG [C29A C31U A42C] to GUUCCGUUGGCGUAAUGGUAACGCGUCUACCUCCUAAGGAGAAGACUCCGGGUUCGAGUCCCGUACGGCACG [C29A G48C A69C], the yeast fitness falls from 0.576 to 0.531.

Going from GUUCCGUUGGCGUAAUGGUAACGCGUCUACCUCCUAAGGAGAAGACUGCGGGUUCAAGUCCCGUACGGAACG [C29A G56A] to GUUCCGUUGGCGUAAUGGUAACGCGUCUACCUCCUAAGGAGAAGACUGCGGGUUCCAGUCCCGUACGGAACG [C29A G56C], the yeast fitness falls from 0.794 to no more than 0.5.

GUUCCGUUGGCGUAAUGGUAACGCGUCUACUUCCUAAGGUGAAGACUGCGGGUUCGAGUCCCGUACGGAACG [C29A C31U A40U] and GUUCCGUUGGCGUAAUGGUAACGCGUCUACCUCCCAAGGAGAAGACUGCGGGUUCGAGUCCCGUACAGAACG [C29A U35C G67A] cannot be ordered by yeast fitness: no more than 0.5 for the first, no more than 0.5 for the second.

First: GUUCCGUUGGCGUAAUGGUAACGCGUCUACCUCCUAAGGAGAAGAGUGCGGGUUCGAGUCCCGUACGGAACG [C29A C46G]
Second: GUUCCGUUGGCGUAAUGGUAACGCGUCUACCUCUUAAGGAGAAGACUCCGGGUUCGAGUCCCGUACGGAACG [C29A C34U G48C]
The yeast fitness of the first is higher: 0.634 for the first, no more than 0.5 for the second.

First: GUUCCGUUGGCGUAAUGGUAACGCGUCUACCUCCCAAGGAGAAGACUGCGGGUUCGAGUCCCGUACGGAACG [C29A U35C]
Second: GUUCCGUUGGCGUAAUGGUAACGCGUCUACCUUCUAAGGAGAAGACUGCGGGUUGGAGUCCCGUACGGAACG [C29A C33U C55G]
The yeast fitness of the first is lower: no more than 0.5 for the first, 0.633 for the second.

Compared with GUUCCGUUGGCGUAAUGGUAACGCGUCUACCUCCUAAGGAGAAGACUGUGGGUUCGAGUCCUGUACGGAACG [C29A C49U C62U], GUUCCGUUGGCGUAAUGGUAACGCGUCUACCUCCCAAGGAGAAGACUGCGGGUUCGAGUCCCGUACGGAGCG [C29A U35C A70G] is lower in yeast fitness: 0.562 for the first, no more than 0.5 for the second.

Compared with GUUCCGUUGGCGUAAUGGUAACGCGUCUACCUCCUAAGGAGAAGACUGCGGGUUCGAGUCCCGUACGCAACG [C29A G68C], GUUCCGUUGGCGUAAUGGUAACGCGUCUACCUCCUAAGGAGAAGACUGCGGGUUCGAGUCCCGUACGUAACG [C29A G68U] is higher in yeast fitness: 0.621 for the first, 0.721 for the second.

GUUCCGUUGGCGUAAUGGUAACGCGUCUACCUGCCAAGGAGAAGACUGCGGGUUCGAGUCCCGUAUGGAACG [C29A C33G U35C C66U] and GUUCCGUUGGCGUAAUGGUAACGCGUCUACCUCCUAAGGAAACGACUGCGGGUUCGAGUCCCGUACGGACCG [C29A G41A A43C A70C] cannot be ordered by yeast fitness: no more than 0.5 for the first, no more than 0.5 for the second.

Compared with GUUCCGUUGGCGUAAUGGUAACGCGUCUACCUCCUAAGGAGAAGACUGCCGGUUCGAGUCCCGUACGGAUCG [C29A G50C A70U], GUUCCGUUGGCGUAAUGGUAACGCGUCUACCUCCUAAGGAAAAGACUGCGGGUUCGAGUCCCGUACGGAACG [C29A G41A] is higher in yeast fitness: no more than 0.5 for the first, 0.551 for the second.

Going from GUUCCGUUGGCGUAAUGGUAACGCGUCUACCUCCUAAGGAGAAGACUGCGGGUUCGAGUACCGUAGGGAACG [C29A C60A C66G] to GUUCCGUUGGCGUAAUGGUAACGCGUCUACGUCCUAAGGAGAAGACUGCGGGUUCGAGUACCGUACGGAACG [C29A C31G C60A], the yeast fitness rises from no more than 0.5 to 0.656.
